Rows were chosen to be rich in hits. Some 2.6% of all compounds tested hit in one or more screens of this group.
SR-BI DiI-HDL act = activators of SR-BI mediated DiI-HDL uptake, primary screen, ldlA[mSR-BI] CHO cells, DiI fluorescence; 3 h; 100 = double the neutral-control signal; activation, % at 12.5 µM; 320,000 tested, 0.096% active;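 active = mean replicate activation of at least 60% and every replicate at or above 60%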;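 also: 0% = median plate neutral-control signal and 100% = twice that signal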
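Material: SR-BI-overexpressing, LDLR-lacking CHO cells | Dosing: Single compound concentration, delivered by pin transfer | Probe or stimulus: Labelled HDL, 10 µg/mL | Signal: Bottom-read cell fluorescence after medium removal, ex 550/em 595 nm | Schedule: 3 h, 37 °C | Evaluation: HDL uptake via cellular fluorescence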
PvdQ inh = P. aeruginosa PvdQ acylase inhibitors, primary screen, biochemical, fluorescence, plate reader and imaging, single point; purified PvdQ acylase; inhibition, % at 10 µM; 340,000 tested, 0.063% active; AID 488965, 2010; in the data active = inhibition above about 30%, passing the limit was not always enough;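 also: 0% = vehicle neutral wells and 100% = reference inhibitor wells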
dFosB activator = activators of delta FosB homodimer, primary screen, biochemical, fluorescence polarization, TAMRA-CDK5 oligo, single point. 340,000 tested, 0.99% active. AID 493131, 2011. purified delta FosB; percent of positive-control signal above neutral wells. activation, % at 25 µM. Protein FosB (Mus musculus), P13346;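 active = mean activation above about 17%, with every replicate also reaching it, limit read from the data, passing the limit was not always enough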
Target sequence (P13346 whole entry, looked up): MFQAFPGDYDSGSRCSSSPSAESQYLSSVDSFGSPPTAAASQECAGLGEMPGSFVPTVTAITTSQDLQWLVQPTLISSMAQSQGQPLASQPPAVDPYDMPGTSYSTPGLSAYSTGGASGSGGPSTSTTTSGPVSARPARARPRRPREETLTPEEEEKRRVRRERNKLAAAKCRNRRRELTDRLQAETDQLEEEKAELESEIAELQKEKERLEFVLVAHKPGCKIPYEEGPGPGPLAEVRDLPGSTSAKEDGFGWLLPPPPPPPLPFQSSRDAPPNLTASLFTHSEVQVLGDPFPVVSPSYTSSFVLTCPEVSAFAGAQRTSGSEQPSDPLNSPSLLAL
Xi reactivation = activators of inactive X chromosome reactivation, primary screen, imaging, XiGFP fibroblasts, GFP high-content imaging, set 2; XiGFP mouse fibroblasts, % GFP-positive cells imaging, 3 d; cells co-treated with 5-aza-dC sensitizer; scaled so ellipticine positive control = 100%; activation, % at 7.58 µM; 360,000 tested, 0.055% active;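 active = mean normalized replicate activation at least 10% and every replicate at or above 10%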;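 also: 0% = median of on-plate neutral control wells and 100% = ellipticine 6 µM median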
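Material: SV40-immortalized XiGFP fibroblast cells, line 68-5-11 | Buffer or medium: DMEM containing 5-aza-dC | Dosing: One concentration, pinned | Times: 3 d treatment, 15 min room-temperature fixation | Controls: Ellipticine 6 µM positive control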
Ecoli rRNA inh = reduced GFP signal of wild-type E. coli, primary screen, bacterial rRNA inhibitor project, GFP/RFP fluorescence, OD600, single point; E. coli WT GFP vs humanized-ribosome RFP mutants, 24 h; stronger effect = lower value; DMSO median 0, no signal -100; GFP signal change (wild-type ribosome), % (concentration not given with the values); 350,000 tested, 1.6% active; AID 720706, 2013;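 active = significant combined selectivity score with lowered wild-type GFP, culture density cut under 30%, mutant RFP and density less affected; inactive = any of these conditions unmet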
SR-BI HDL uptake = inhibitors of SR-BI mediated HDL lipid uptake, primary screen, ldlA[mSR-BI] cells, fluorescence, single point. Scavenger receptor class B member 1 (Mus musculus), Q61009. ldlA[mSR-BI] CHO cells, DiI-HDL uptake fluorescence, 3 h. inhibition, % at 12.5 µM. 320,000 tested, 0.96% active. AID 488896, 2010;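 active = mean replicate inhibition of at least 70% and a set share of replicates each scoring 70 or more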;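 also: 0% = median of neutral control wells and 100% = median of positive control wells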
Numbers without * were called inactive; / = no result given.

SMILES | SR-BI DiI-HDL act | PvdQ inh | dFosB activator | Xi reactivation | Ecoli rRNA inh | SR-BI HDL uptake
CCSc1nsc(NC(=O)Nc2ccc(F)cc2F)n1 | 3.3 | 17.0 | 22.9* | / | / | -3.3
CCc1cccc(C)c1N=Cc1c(O)c2ccccc2oc1=O | -22.2 | -17.2 | -13.9 | 0.2 | -24.1* | 22.2
COc1ccc(NC(=O)c2ccccc2Cl)c(NC(=O)c2ccco2)c1 | -14.7 | -18.8 | -9.0 | 0.1 | -3.5 | 14.7
CC(C)CN1C(=O)C(=O)N(CC(=O)c2ccc3c(c2)OCO3)C1=O | -9.2 | 9.2 | 1.1 | 0.0 | 1.7 | 9.2
COc1ccc(C2CN=NC23CCCc2ccccc2C3=O)cc1 (configuration not stated) | 30.6 | -14.9 | 1.1 | / | / | -30.6
COc1ccc(C(=O)NNC(=O)c2cccc(F)c2)cc1 | 13.2 | -6.7 | 0.4 | 0.4 | -23.2* | -13.2
O=C(COc1ccc(F)cc1Cl)Nc1ccc(N2CCOCC2)cc1N1CCOCC1 | -8.4 | 6.9 | -11.1 | -0.1 | 4.0 | 8.4
O=c1c2ccccc2nc(COc2ccccc2)n1/N=C/c1ccc(O)c(O)c1 | / | -3.8 | -12.9 | 0.0 | -30.6* | /
CCC(=O)N1CCN(c2ccccc2NC(=S)NC(=O)c2cccc([N+](=O)[O-])c2)CC1 | -70.4 | -6.7 | -6.5 | 0.4 | -13.2 | 70.4*
C[C@H](CO)N1C[C@H](C)[C@H](CN(C)S(=O)(=O)c2cn(C)cn2)OCc2cnnn2CCCC1=O | / | / | / | -0.2 | 3.0 | /
O=C(COC(=O)/C=C/c1ccc(F)cc1)Nc1cc(C(F)(F)F)ccc1N1CCOCC1 | 23.4 | -4.1 | -2.5 | -0.1 | 20.4 | -23.4
CCOc1ccccc1N(CC(=O)Nc1ccccc1F)S(=O)(=O)c1ccccc1 | -15.1 | 1.0 | 4.7 | 0.1 | -19.1* | 15.1
CCCn1nnnc1NCc1ccc(Cl)cc1Cl | 21.2 | -11.5 | 3.5 | -0.3 | -28.8* | -21.2
CCOC(=O)C1=C(Nc2ccccc2)CC(C)(O)C(C(=O)OCC)C1c1ccccc1 (configuration not stated) | 64.2* | -0.1 | -10.3 | 0.8 | 3.3 | -64.2
Cc1n[nH]c2ccc(Br)cc2c1=O | / | / | / | 0.5 | 10.5 | /
C[C@H]1CN([C@@H](C)CO)S(=O)(=O)c2ccc(C#Cc3ccccc3)cc2O[C@@H]1CN(C)S(C)(=O)=O | / | / | / | -2.1 | -0.6 | /
Cn1cnc(S(=O)(=O)N2CCCCN3[C@H](CO)[C@H](c4ccc(-c5ccccc5)cc4)[C@H]3C2)c1 | / | / | / | 0.0 | -6.1 | /
CC(C)C(=O)Nc1ccc2c(c1)C(=O)N(C)[C@H]1CC[C@@H](CC(=O)NCc3ccccc3F)O[C@@H]1CO2 | / | / | / | 0.1 | -1.1 | /
Cc1cc(=O)oc2c(C)c(OCC(=O)N3CCN(C(=O)C4COc5ccccc5O4)CC3)ccc12 (configuration not stated) | -84.9 | -7.6 | -8.7 | 0.0 | -8.8 | 84.9*
CC(C)[C@H](CO)N(Cc1cccc(F)c1)c1nc(Nc2cccc(Cl)c2)c2ncn(C(C)C)c2n1 | -5.2 | -18.5 | -8.9 | 0.0 | 9.6 | 5.2
O=C(Nc1nc2cc3c(cc2s1)OCCO3)C1=COCCO1 | / | 7.1 | -3.0 | 0.0 | -7.2 | /
COc1cc(/C=N/NC(N)=S)ccc1OC(=O)c1ccc(C)cc1 | -73.7 | -8.9 | 2.6 | / | / | 73.7*
O=C(C[C@@H]1CC[C@H]2[C@@H](COC[C@H](O)CN2C(=O)Nc2ccc(Cl)cc2)O1)N1CCCCC1 | / | / | / | -0.1 | -47.1 | /
COc1ccc(NS(=O)(=O)c2cccc(C(=O)N/N=C/c3ccccc3OC)c2)cc1 | -82.3 | 0.0 | 5.7 | 0.0 | 2.2 | 82.3*
Cc1ccc(-n2c(Cc3cccc4ccccc34)n[nH]c2=S)c(C)c1 | 8.3 | 4.5 | -17.4 | 0.1 | -45.2* | -8.4
SMILES | SR-BI DiI-HDL act | PvdQ inh | dFosB activator | Xi reactivation | Ecoli rRNA inh | SR-BI HDL uptake
CC12CCC(C(=O)NCc3ccccc3Cl)(OC1=O)C2(C)C (configuration not stated) | / | -11.3 | -8.5 | 0.5 | 4.5 | /
CC(C)Oc1ccc(C(=O)Nc2ccc(NC(=O)c3ccco3)c(Cl)c2)cc1 | / | -4.0 | 3.0 | / | / | 78.7*
CCc1cc2c(=O)c(-c3nc4ccccc4n3C)coc2c(CN2CCCC(C)C2)c1O (configuration not stated) | -26.4 | -15.1 | -2.6 | 0.3 | 1.8 | 26.4
COc1cc(OC)cc(C(=O)NNC(=O)c2ccc(S(=O)(=O)N(C)c3ccccc3OC)cc2)c1 | -44.4 | -6.4 | -5.3 | -0.1 | -18.2 | 44.4
O=C(NCC[C@@H]1CC[C@H](NS(=O)(=O)c2ccc(Cl)cc2)[C@H](CO)O1)c1ccccc1F | / | / | / | -0.4 | -0.6 | /
Cc1cccc(N2CCN(C(=O)CCC(=O)N3Cc4ccccc4Oc4ncccc43)CC2)c1C | -31.8 | -15.9 | -3.5 | 0.0 | -25.0 | 31.8
C=CCc1ccccc1OCC(O)CN1CCN(CCN2C(=O)c3cccc4cccc(c34)C2=O)CC1 (configuration not stated) | -30.7 | -8.9 | 47.1* | -0.1 | -40.8 | 30.7
CCc1nc2ccc(C(=O)Nc3ccc(OC)c(OC)c3)cn2c1N(CC)CCOC | / | / | / | 0.0 | -0.8 | /
COC(=O)C1OC(OC2CC[C@]3(C)C(CC[C@@]4(C)[C@@H]3CC=C3[C@@H]5CC(C)(C)CC[C@]5(C(=O)OC5OC(CO)C(O)C(O)C5O)CC[C@]34C)C2(C)C)C(O)C(O)C1O[C@H]1OCC(O)C(O)C1O (some centres not stated) | 119.1* | -5.3 | -9.7 | / | / | -119.0
CCCn1c(N2CCN(C(=O)Nc3ccc(Cl)cc3)CC2)nc2ccccc21 | -65.4 | -6.2 | -1.3 | 0.0 | -26.2* | 65.4
COc1cccc(S(=O)(=O)N2CCCCN3[C@@H](CO)[C@H](c4ccc(C#CC(C)C)cc4)[C@@H]3C2)c1 | / | / | / | 0.4 | -48.0 | /
Cc1ccc(/C=N/Nc2cc(C)nc(NCc3ccccc3)n2)cc1 | -8.6 | -12.2 | 54.6* | 0.6 | -27.6 | 8.6
COc1cc(/C=C/C(=O)c2ccc3c(c2)OCCO3)cc(OC)c1OC | -71.6 | -13.0 | -2.7 | 0.2 | -7.8 | 71.6*
O=C(NCc1ccccc1Cl)C1CCCN(S(=O)(=O)c2cccc3nonc23)C1 (configuration not stated) | / | -7.3 | 39.2* | 0.3 | 9.7 | /
CCCCC(=O)Nc1nc(C)c(-c2csc(Nc3cc(Cl)ccc3OC)n2)s1 | -88.3 | -11.7 | -5.6 | 0.0 | 0.3 | 88.3*
NC(=O)C(=O)N/N=C/c1c[nH]c2ccc(Br)cc12 | -18.6 | -10.2 | -4.0 | 0.0 | -1.1 | 18.6
COc1ccc([C@@H]2C/C=C\C[C@@H](c3ccc4c(c3)OCO4)NC(=O)[C@@H](c3ccccc3)CC(=O)N2)c(OC)c1 | / | / | / | 0.4 | 0.4 | /
COc1cc(NC(=O)C2=C(N3CCOCC3)/C(=C\c3ccc(N(C)C)cc3)CCC2)cc(OC)c1OC | -74.3 | 28.2 | 2.6 | 0.3 | / | 74.3*
Cc1ccc(S(=O)(=O)N2CCN(C(=O)N(c3ccccc3)c3ccccc3)CC2)cc1 | 3.4 | -0.4 | -5.2 | / | / | -3.4

Source: PubChem (Broad Institute)
